# From ChEMBL document CHEMBL2321839, “Novel limonene and citral based 2,5-disubstituted-1,3,4-oxadiazoles: a natural product coupled approach to semicarbazones for antiepileptic activity” (Bioorg Med Chem Lett, 2013)
# Active and inactive are the calls of the source. The rule behind the calls is not given here.
# Key:
# Mus musculus [1] = assay: Antiepileptic activity in ip dosed Swiss albino mouse assessed as protection against scPTZ-induced seizures after 4 hrs; format: functional; settings: read-out: MED
# Method in brief: (§1)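 Male Swiss albino mice (18–25 g), compounds given ip at 30, 100 and 300 mg/kg. Seizures induced by maximal electroshock (MES) or subcutaneous pentylenetetrazole (scPTZ). Protection scored at 0.5 and 4.0 h after dosing.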
# Rattus norvegicus [2] = assay: Antiepileptic activity in Wistar rat assessed as protection against scSTY-induced seizures at 300 mg/kg, ip measured after 4 hrs; format: functional, organism-based; set-up: dose 300 mg/kg
# Method in brief: (§2)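 Male Wistar rats (100–150 g), compounds given ip at 30, 100 and 300 mg/kg. Seizures induced by subcutaneous strychnine (scSTY). Activity read 0.5 and 4.0 h after dosing. Reported as the minimal dose active in at least half of the animals; a dash means no activity at 300 mg/kg.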
# Mus musculus [3] = assay: Antiepileptic activity in Swiss albino mouse assessed as protection against maximal-electric shock-induced seizures at 300 mg/kg, ip measured after 0.5 hrs; format: functional, organism-based; set-up: dose 300 mg/kg; method in brief: as §1
# Mus musculus [4] = assay: Antiepileptic activity in Swiss albino mouse assessed as protection against maximal-electric shock-induced seizures at 300 mg/kg, ip measured after 4 hrs; format: functional, organism-based; set-up: dose 300 mg/kg; method in brief: as §1
# Mus musculus [5] = assay: Neurotoxicity against Swiss albino mouse by rotarod test at 300 mg/kg, ip after 0.5 hrs; format: toxicity, organism-based; set-up: dose 300 mg/kg, route intraperitoneal; settings: in vivo
# Method in brief: (§3)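 Acute neurotoxicity tested by rotorod in male Swiss albino mice (18–25 g) given 30, 100 or 300 mg/kg ip. Read at 0.5 and 4.0 h post-dose. Result is the minimal dose causing toxicity in half or more of the animals; a dash means none up to 300 mg/kg.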
# Mus musculus [6] = assay: Neurotoxicity against Swiss albino mouse by rotarod test at 300 mg/kg, ip after 4 hrs; format: toxicity, organism-based; set-up: dose 300 mg/kg, route intraperitoneal; settings: in vivo; method in brief: as §3
# Mus musculus [7] = assay: Antiepileptic activity in ip dosed Swiss albino mouse assessed as protection against scPTZ-induced seizures after 0.5 hrs; format: functional; settings: read-out: MED; method in brief: as §1
# Rattus norvegicus [8] = assay: Antiepileptic activity in ip dosed Wistar rat assessed as protection against scSTY-induced seizures after 0.5 hrs; format: functional; settings: read-out: MED
# Method in brief: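 Subcutaneous strychnine seizure test in Wistar rats (male, 100–150 g), compounds given ip at 30, 100 and 300 mg/kg. Protection read 0.5 and 4.0 h after dosing.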
# Rattus norvegicus [9] = assay: Neurotoxicity in Wistar rat at 30 mg/kg, po measured at 4 hrs by rotarod test; format: toxicity, organism-based; set-up: dose 30 mg/kg, route oral; settings: in vivo
# Method in brief: (§4)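 Neurotoxicity assessed in Wistar rats (100–150 g) after a 30 mg/kg oral dose, read at 0.25, 0.5, 1, 2 and 4 h.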
# Rattus norvegicus [10] = assay: Antiepileptic activity in Wistar rat assessed as protection against maximal electric shock-induced seizures at 30 mg/kg, po measured at 4 hrs; format: functional
# Method in brief: (§5)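 Single oral dose of 30 mg/kg in Wistar rats (100–150 g), tested by MES challenge at 0.25, 0.5, 1, 2 and 4 h.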
# Rattus norvegicus [11] = assay: Antiepileptic activity in Wistar rat assessed as protection against maximal electric shock-induced seizures at 30 mg/kg, po measured at 0.5 hrs; format: functional; method in brief: as §5
# Rattus norvegicus [12] = assay: Neurotoxicity in Wistar rat at 30 mg/kg, po measured at 0.5 hrs by rotarod test; format: toxicity, organism-based; set-up: dose 30 mg/kg, route oral; settings: in vivo; method in brief: as §4
# Rattus norvegicus [13] = assay: Antiepileptic activity in Wistar rat assessed as protection against scSTY-induced seizures at 300 mg/kg, ip measured after 0.5 hrs; format: functional, organism-based; set-up: dose 300 mg/kg; method in brief: as §2
# Rattus norvegicus [14] = assay: Antiepileptic activity in ip dosed Wistar rat assessed as protection against scSTY-induced seizures after 4 hrs; format: functional; settings: read-out: MED; method in brief: as §2
# Rattus norvegicus [15] = assay: Neurotoxicity in Wistar rat at 30 mg/kg, po measured at 0.25 hrs by rotarod test; format: toxicity, organism-based; set-up: dose 30 mg/kg, route oral; settings: in vivo; method in brief: as §4
# Rattus norvegicus [16] = assay: Neurotoxicity in Wistar rat at 30 mg/kg, po measured at 1 hr by rotarod test; format: toxicity, organism-based; set-up: dose 30 mg/kg, route oral; settings: in vivo; method in brief: as §4
# Mus musculus [17] = assay: Antiepileptic activity in ip dosed Swiss albino mouse assessed as protection against maximal-electric shock-induced seizures after 4 hrs; format: functional; settings: read-out: MED; method in brief: as §1
# Rattus norvegicus [18] = assay: Antiepileptic activity in Wistar rat assessed as protection against maximal electric shock-induced seizures at 30 mg/kg, po measured at 2 hrs; format: functional; method in brief: as §5
# Rattus norvegicus [19] = assay: Antiepileptic activity in Wistar rat assessed as GABA level in cerebellum per 100 mg at 100 mg/kg ip after 2 hrs (reference value: 23.48+/- 2.48 ug); format: functional; settings: route intraperitoneal
# Rattus norvegicus [20] = assay: Antiepileptic activity in Wistar rat assessed as GABA level in midbrain per 100 mg at 100 mg/kg ip after 2 hrs (reference value: 35.42 +/- 2.14 ug); format: functional; settings: route intraperitoneal
# Rattus norvegicus [21] = assay: Neurotoxicity in Wistar rat at 30 mg/kg, po measured at 2 hrs by rotarod test; format: toxicity, organism-based; set-up: dose 30 mg/kg, route oral; settings: in vivo; method in brief: as §4
# Mus musculus [22] = assay: Antiepileptic activity in ip dosed Swiss albino mouse assessed as protection against maximal-electric shock-induced seizures after 0.5 hrs; format: functional; settings: read-out: MED; method in brief: as §1
# Rattus norvegicus [23] = assay: Antiepileptic activity in Wistar rat assessed as protection against maximal electric shock-induced seizures at 30 mg/kg, po measured at 0.25 hrs; format: functional; method in brief: as §5
# Rattus norvegicus [24] = assay: Antiepileptic activity in Wistar rat assessed as protection against maximal electric shock-induced seizures at 30 mg/kg, po measured at 1 hr; format: functional; method in brief: as §5
# Rattus norvegicus [25] = assay: Antiepileptic activity in Wistar rat assessed as GABA level in medulla oblangata per 100 mg at 100 mg/kg ip after 2 hrs (reference value: 31.86 +/- 4.65 ug); format: functional, Medulla oblongata; settings: route intraperitoneal
# Mus musculus [26] = assay: Neurotoxicity against ip dosed Swiss albino mouse after 0.5 hrs by rotarod test; format: toxicity, organism-based; settings: in vivo; method in brief: as §3
# Mus musculus [27] = assay: Neurotoxicity against ip dosed Swiss albino mouse after 4 hrs by rotarod test; format: toxicity, organism-based; settings: in vivo; method in brief: as §3
# Mus musculus [28] = assay: Antiepileptic activity in Swiss albino mouse assessed as protection against scPTZ-induced seizures at 300 mg/kg, ip measured after 0.5 hrs; format: functional, organism-based; set-up: dose 300 mg/kg; method in brief: as §1
# Rattus norvegicus [29] = assay: Antiepileptic activity in Wistar rat assessed as GABA level in medulla oblangata per 100 mg at 30 mg/kg ip after 2 hrs (reference value: 31.86 +/- 4.65 ug); format: functional, Medulla oblongata; settings: route intraperitoneal
# Rattus norvegicus [30] = assay: Antiepileptic activity in Wistar rat assessed as GABA level in cerebellum per 100 mg at 30 mg/kg ip after 2 hrs (reference value: 23.48+/- 2.48 ug); format: functional; settings: route intraperitoneal
# Rattus norvegicus [31] = assay: Antiepileptic activity in Wistar rat assessed as GABA level in midbrain per 100 mg at 30 mg/kg ip after 2 hrs (reference value: 35.42 +/- 2.14 ug); format: functional; settings: route intraperitoneal
# Mus musculus [32] = assay: Antiepileptic activity in Swiss albino mouse assessed as protection against scPTZ-induced seizures at 300 mg/kg, ip measured after 4 hrs; format: functional, organism-based; set-up: dose 300 mg/kg; method in brief: as §1
SMILES,minimal effective dose (Mus musculus [1]),Activity (Rattus norvegicus [2]),Activity (Mus musculus [4]),Activity (Mus musculus [5]),Activity (Mus musculus [6]),minimal effective dose (Mus musculus [7]),minimal effective dose (Rattus norvegicus [8]),Activity (Rattus norvegicus [9]),Activity (Rattus norvegicus [10]),Activity (Rattus norvegicus [11]),Activity (Rattus norvegicus [12]),Activity (Rattus norvegicus [13]),minimal effective dose (Rattus norvegicus [14]),Activity (Rattus norvegicus [15]),Activity (Rattus norvegicus [16]),minimal effective dose (Mus musculus [17]),Activity (Rattus norvegicus [18]),Activity (Rattus norvegicus [19]),Activity (Rattus norvegicus [20]),minimal effective dose (Mus musculus [22]),other results
CCC1(C)CC(=O)NC1=O (centres undefined) [ETHOSUXIMIDE],300 mg/kg,inactive,inactive,Non-toxic,Non-toxic,100 mg/kg,300 mg/kg,,,,,,,,,,,,,,Activity (Mus musculus [3]): inactive
C=C(C)[C@@H]1CC=C(C)/C(=N/NC(=O)Nc2nnc(-c3ccc([N+](=O)[O-])cc3)o2)C1,300 mg/kg,,,Non-toxic,Non-toxic,100 mg/kg,,Non-toxic,50%,25%,Non-toxic,inactive,300 mg/kg,Non-toxic,Non-toxic,300 mg/kg,50%,28.64 µg,66.6 µg,100 mg/kg,Activity (Rattus norvegicus [21]): Non-toxic; Activity (Rattus norvegicus [23]): 75%; Activity (Rattus norvegicus [24]): 25%; Activity (Rattus norvegicus [25]): 48.59 µg
NC(=O)N1c2ccccc2C=Cc2ccccc21 [CARBAMAZEPINE],300 mg/kg,inactive,,,,100 mg/kg,,,,,,inactive,,,,100 mg/kg,,,,30 mg/kg,MTC (Mus musculus [26]): 100 mg/kg; MTC (Mus musculus [27]): 300 mg/kg
C=C(C)[C@@H]1CC=C(C)/C(=N/NC(=O)Nc2nnc(-c3ccc(O)cc3)o2)C1,300 mg/kg,,,Non-toxic,Non-toxic,,,Non-toxic,50%,0%,Non-toxic,inactive,300 mg/kg,Non-toxic,Non-toxic,300 mg/kg,0%,30.64 µg,47.42 µg,100 mg/kg,Activity (Mus musculus [28]): inactive; Activity (Rattus norvegicus [21]): 0%; Activity (Rattus norvegicus [23]): 25%; Activity (Rattus norvegicus [24]): 25%; Activity (Rattus norvegicus [25]): 43.48 µg
CN1C(=O)CC(=O)N(c2ccccc2)c2cc(Cl)ccc21 [CLOBAZAM],,,,,,,,,,,,,,,,,,,,,Activity (Rattus norvegicus [29]): 47.53 µg; Activity (Rattus norvegicus [30]): 35.44 µg; Activity (Rattus norvegicus [31]): 69.51 µg
CCCC(CCC)C(=O)[O-].[Na+] [VALPROATE SODIUM],,inactive,inactive,Non-toxic,Non-toxic,300 mg/kg,300 mg/kg,,,,,,,,,,,,,300 mg/kg,Activity (Mus musculus [32]): inactive
